Experiments:
[1] = Inhibition of beta-hematin formation assessed as Ferriprotoporphyrin IX biomineralisation at 1 mg/ml after 24 hrs; assay type: functional
How it was run: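 Hemin chloride (0.5 mg/ml in DMSO) mixed with 0.5 M sodium acetate buffer pH 4.4 and drug or solvent control, incubated 37 °C for 24 h. Pellet washed with DMSO to remove unreacted hemin, dissolved in 0.1 N NaOH, absorbance read at 405 nm; percent inhibition relative to control. Highest concentration tested 1 mg/ml.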

[2] = tested on: Influenza A virus; assay: Antiviral activity against Influenza A virus H1N1 infected in MDCK cells assessed as inhibition of virus-induced cytopathogenicity after 4 days by colorimetric formazan-based MTS assay; assay type: functional, organism-based; conditions: 96 h
[3] = tested on: Respiratory syncytial virus; assay: Antiviral activity against Respiratory syncytial virus infected in human HeLa cells assessed as inhibition of virus-induced cytopathogenicity after 4 days; assay type: functional, organism-based; conditions: 96 h
How it was run: (§1)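 Confluent HEL, Vero or HeLa monolayers were inoculated with 100 CCID50 of virus in the presence of varying concentrations of compound. Cytopathicity was scored when it reached completion in untreated, virus-infected control cultures.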

[4] = Cytotoxicity against african green monkey Vero cells assessed as minimum compound concentration required to causes microscopically detectable alteration of normal cell morphology; assay type: cell-based; conditions: chlorocebus sabaeus
How it was run: (§2)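 Confluent, non-proliferating cell cultures were exposed to the compounds. The endpoint was the minimum concentration producing a microscopically detectable alteration of normal cell morphology.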

[5] = tested on: Influenza A virus; assay: Antiviral activity against Influenza A virus H3N2 infected in MDCK cells assessed as inhibition of virus-induced cytopathogenicity after 4 days by colorimetric formazan-based MTS assay; assay type: functional, organism-based; conditions: 96 h
[6] = tested on: Human alphaherpesvirus 3; assay: Antiviral activity against […] expressing thymidine kinase infected in HEL cells assessed as reduction of virus plaque formation after 4 days; assay type: functional, cell-based; conditions: Human alphaherpesvirus 3, strain Oka vaccine, 96 h
[7] = Cytotoxicity against human HEL cells assessed as minimum compound concentration required to causes microscopically detectable alteration of normal cell morphology; assay type: cell-based; how it was run: as §2
[8] = tested on: Plasmodium falciparum; assay: Resistant factor, ratio of IC50 for chloroquine-resistant Plasmodium falciparum K1 to IC50 for chloroquine-sensitive Plasmodium falciparum 3D7; assay type: functional
How it was run: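 Resistance factor computed as IC50 against K1 divided by IC50 against 3D7, both from the [3H]hypoxanthine incorporation assay.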

[9] = tested on: Influenza A virus; assay: Antiviral activity against Influenza A virus H1N1 infected in MDCK cells assessed as reduction visual scoring of virus-induced cytopathogenicity after 4 days; assay type: functional, organism-based; conditions: 96 h
How it was run: (§3)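 MDCK monolayers infected with 100 CCID50 of influenza A (H1N1 or H3N2) or influenza B, with varying compound concentrations. Cytopathicity read when untreated infected controls reached complete CPE.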

[10] = tested on: Coxsackievirus B4; assay: Antiviral activity against Coxsackie virus B4 infected in african green monkey Vero cells assessed as inhibition of virus-induced cytopathogenicity after 4 days; assay type: functional, organism-based; conditions: Enterovirus B, 96 h; how it was run: as §1
[11] = tested on: Vesicular stomatitis virus; assay: Antiviral activity against Vesicular stomatitis virus infected in HeLa cells assessed as inhibition of virus-induced cytopathogenicity after 4 days; assay type: functional, organism-based; conditions: 96 h
How it was run: (§4)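 Confluent HEL or HeLa monolayers infected with 100 CCID50 of virus in the presence of varying compound concentrations.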

[12] = tested on: MDCK; assay: Cytotoxicity against MDCK cells assessed as cell viability by colorimetric formazan-based MTS assay; design: species or system Canis lupus familiaris; conditions: dog, mdck
How it was run: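 Cytotoxicity on MDCK cells; 50% cytotoxic concentration from cell viability measured by colorimetric formazan-based MTS assay.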

[13] = tested on: Human immunodeficiency virus 2; assay: Antiviral activity against HIV2 infected in human CEM cells assessed as inhibition of virus-induced cytopathic effect after 4 days; assay type: functional, organism-based; conditions: Human immunodeficiency virus 2, CCRF-CEM, 96 h
How it was run: (§5)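 CEM T-lymphocytes (~3 × 10^5 cells/ml) were infected with HIV-1 IIIB or HIV-2 ROD at ~100 CCID50, then immediately plated with a range of compound concentrations. Giant cell formation was scored microscopically after 4 days at 37 °C. Cytostatic activity was tested in parallel in uninfected CEM cells.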

[14] = tested on: Human alphaherpesvirus 1; assay: Antiviral activity against thymidine kinase-deficient acyclovir-resistant HSV1 KOS infected in HEL cells assessed as inhibition of virus-induced cytopathogenicity after 4 days; assay type: functional, organism-based; conditions: Human alphaherpesvirus 1, KOS, 96 h; how it was run: as §4
[15] = tested on: Sindbis virus; assay: Antiviral activity against Sindbis virus infected in african green monkey Vero cells assessed as inhibition of virus-induced cytopathogenicity after 4 days; assay type: functional, organism-based; conditions: 96 h; how it was run: as §1
[16] = tested on: Influenza B virus; assay: Antiviral activity against Influenza B virus infected in MDCK cells assessed as inhibition of virus-induced cytopathogenicity after 4 days by colorimetric formazan-based MTS assay; assay type: functional, organism-based; conditions: 96 h
[17] = tested on: Felid alphaherpesvirus 1; assay: Antiviral activity against Feline herpesvirus infected in cat CRFK cells assessed as inhibition of virus-induced cytopathic effect after 4 days by colorimetric formazan-based MTS assay; assay type: functional, organism-based; conditions: Felid alphaherpesvirus 1, CRFK, 96 h
[18] = tested on: Human betaherpesvirus 5; assay: Antiviral activity against Cytomegalovirus AD-169 infected in HEL cells assessed as inhibition of virus plaque formation after 4 days; assay type: functional, organism-based; conditions: Human betaherpesvirus 5, AD169, HEL, 96 h
[19] = Cytotoxicity against human HeLa cells assessed as minimum compound concentration required to causes microscopically detectable alteration of normal cell morphology; assay type: cell-based; how it was run: as §2
[20] = tested on: Plasmodium falciparum; assay: Antiplasmodial activity chloroquine-resistant Plasmodium falciparum K1 infected in human A+ erythrocytes assessed as inhibition of [3H]-hypoxanthine incorporation after 24 hrs by scintillation counting; assay type: functional, organism-based
[21] = tested on: Mammalian orthoreovirus 1; assay: Antiviral activity against Reovirus-1 infected in african green monkey Vero cells assessed as inhibition of virus-induced cytopathogenicity after 4 days; assay type: functional, organism-based; conditions: Mammalian orthoreovirus 1, Vero, 96 h; how it was run: as §1
[22] = tested on: Plasmodium falciparum; assay: Antiplasmodial activity chloroquine-sensitive Plasmodium falciparum 3D7 infected in human A+ erythrocytes assessed as inhibition of [3H]-hypoxanthine incorporation after 24 hrs by scintillation counting; assay type: functional, organism-based
[23] = Selectivity index, ratio of CC50 for MDCK cells to IC50 for chloroquine-resistant Plasmodium falciparum K1; assay type: functional
How it was run: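 Selectivity index computed as MTS-based CC50 on MDCK cells divided by IC50 against P. falciparum K1.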

[24] = tested on: Human respirovirus 3; assay: Antiviral activity against Parainfluenza-3 virus infected in african green monkey Vero cells assessed as inhibition of virus-induced cytopathogenicity after 4 days; assay type: functional, organism-based; conditions: Human respirovirus 3, Vero, 96 h; how it was run: as §1
[25] = Cytotoxicity against MDCK cells assessed as minimum compound concentration required to causes microscopically detectable alteration of normal cell morphology; assay type: cell-based, Canis lupus familiaris; conditions: dog; how it was run: as §2
[26] = tested on: Human betaherpesvirus 5; assay: Antiviral activity against Human cytomegalovirus Davis infected in HEL cells assessed as inhibition of virus plaque formation after 4 days; assay type: functional, organism-based; conditions: Human betaherpesvirus 5, Davis, 96 h
[27] = tested on: Human alphaherpesvirus 3; assay: Antiviral activity against thymidine kinase-deficient […] infected in HEL cells assessed as reduction of virus plaque formation after 4 days; assay type: functional, organism-based; conditions: Human alphaherpesvirus 3, 07-1, HEL, 96 h
[28] = tested on: Human alphaherpesvirus 2; assay: Antiviral activity against HSV2 G infected in HEL cells assessed as inhibition of virus-induced cytopathogenicity after 4 days; assay type: functional, organism-based; conditions: Human alphaherpesvirus 2, strain G, 96 h; how it was run: as §1
[29] = tested on: Human immunodeficiency virus 1; assay: Antiviral activity against HIV1 infected in human CEM cells assessed as inhibition of virus-induced cytopathic effect after 4 days; assay type: functional, organism-based; conditions: Human immunodeficiency virus 1, CCRF-CEM, 96 h; how it was run: as §5
[30] = Cytotoxicity against cat CRFK cells assessed as cell viability by colorimetric formazan-based MTS assay; design: species or system Felis catus; conditions: crfk
[31] = tested on: Punta Toro virus; assay: Antiviral activity against Punta Toro virus infected in african green monkey Vero cells assessed as inhibition of virus-induced cytopathogenicity after 4 days; assay type: functional, organism-based; conditions: 96 h; how it was run: as §1
[32] = tested on: Influenza B virus; assay: Antiviral activity against Influenza B virus infected in MDCK cells assessed as reduction visual scoring of virus-induced cytopathogenicity after 4 days; assay type: functional, organism-based; conditions: 96 h; how it was run: as §3
[33] = tested on: Influenza A virus; assay: Antiviral activity against Influenza A virus H3N2 infected in MDCK cells assessed as reduction visual scoring of virus-induced cytopathogenicity after 4 days; assay type: functional, organism-based; conditions: 96 h; how it was run: as §3
[34] = tested on: Feline infectious peritonitis virus; assay: Antiviral activity against FIPV infected in cat CRFK cells assessed as inhibition of virus-induced cytopathic effect after 4 days by colorimetric formazan-based MTS assay; assay type: functional, cell-based; conditions: Alphacoronavirus 1, CRFK, 96 h
[35] = tested on: Vesicular stomatitis virus; assay: Antiviral activity against Vesicular stomatitis virus infected in HEL cells assessed as inhibition of virus-induced cytopathogenicity after 4 days; assay type: functional, organism-based; conditions: 96 h; how it was run: as §4
[36] = tested on: Human alphaherpesvirus 1; assay: Antiviral activity against HSV1 KOS infected in HEL cells assessed as inhibition of virus-induced cytopathogenicity after 4 days; assay type: functional, organism-based; conditions: Human alphaherpesvirus 1, KOS, 96 h; how it was run: as §4
[37] = tested on: HeLa; assay: Cytotoxicity against human HeLa cells assessed as cell viability by colorimetric formazan-based MTS assay
[38] = tested on: Coxsackievirus B4; assay: Antiviral activity against Coxsackie virus B4 infected in human HeLa cells assessed as inhibition of virus-induced cytopathogenicity after 4 days; assay type: functional, organism-based; conditions: Enterovirus B, 96 h; how it was run: as §1

SMILES	EC50 [2]	EC50 [3]	MCC [4]	EC50 [5]	EC50 [6]	MCC [7]	Ratio IC50 [8]	EC50 [9]	EC50 [10]	EC50 [11]	CC50 [12]	EC50 [13]	EC50 [14]	EC50 [15]	EC50 [16]	EC50 [17]	EC50 [18]	MCC [19]	IC50 [20]	EC50 [21]	also measured
CCOC(=O)c1c(C)nc(NCCNc2ccnc3cc(Cl)ccc23)nc1-c1ccccc1	> 0.16 µM	> 4 µM	20 µM	> 0.16 µM	> 4 µM	20 µM	6.43	> 0.16 µM	> 4 µM	> 4 µM	1.4 µM	> 2 µM	> 4 µM	> 4 µM	> 0.16 µM	> 4 µM	> 4 µM	20 µM	0.139 µM	> 4 µM	inhibition [1]: 96%; IC50 [22]: 0.0217 µM; Ratio CC50/IC50 [23]: 10.04; EC50 [24]: > 4 µM; MCC [25]: 800 nM; EC50 [26]: > 4 µM; EC50 [27]: > 20 µM; EC50 [28]: > 4 µM; EC50 [29]: > 2 µM; CC50 [30]: 7.3 µM; EC50 [31]: > 4 µM; EC50 [32]: > 0.16 µM; EC50 [33]: > 0.16 µM; EC50 [34]: > 4 µM; EC50 [35]: > 4 µM; EC50 [36]: > 4 µM; CC50 [37]: 7.9 µM; EC50 [38]: > 4 µM
Cc1nc(NCCNc2ccnc3cc(Cl)ccc23)nc(-c2ccccc2[N+](=O)[O-])c1C(=O)OC(C)C	> 0.8 µM	> 100 µM	100 µM	> 0.8 µM	> 20 µM	100 µM	0.5555	> 0.8 µM	> 20 µM	> 100 µM	2.2 µM	> 2 µM	> 20 µM	> 20 µM	> 0.8 µM	> 100 µM	> 20 µM	> 100 µM	0.096 µM	> 20 µM	IC50 [22]: 0.173 µM; Ratio CC50/IC50 [23]: 22.9; EC50 [24]: > 20 µM; MCC [25]: ≥ 800 nM; EC50 [26]: > 20 µM; EC50 [27]: > 20 µM; EC50 [28]: > 100 µM; EC50 [29]: > 10 µM; CC50 [30]: > 100 µM; EC50 [31]: > 20 µM; EC50 [32]: > 0.8 µM; EC50 [33]: > 0.8 µM; EC50 [34]: > 100 µM; EC50 [35]: > 20 µM; EC50 [36]: > 20 µM; CC50 [37]: 24.4 µM; EC50 [38]: > 100 µM

Reference: ChEMBL document CHEMBL2021854, “2-Aminopyrimidine based 4-aminoquinoline anti-plasmodial agents. Synthesis, biological activity, structure-activity relationship and mode of action studies” (Eur J Med Chem, 2012)
